Paper PMC5115981 (Cancer chemotherapy and pharmacology, 2016)
Where “and” joins values, the source holds several entries; their conditions need not be identical. Equal values may be shown once.

Experiment: Single dose pharmacokinetics in mice
Assay type: in vivo, mouse
Method in brief: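 Fasted female heterozygous Foxn1nu/Foxn1+ mice, 3 per time point (5–1440 min), received a single dose by one of three routes: 4.0 mg/kg in 10% Solutol HS IV via tail vein; the same formulation by oral gavage; or 30 mg/kg PO in 1% CMC suspension. Vehicle controls were taken at 5 and 1440 min. Sampling: cardiac-puncture EDTA plasma, tissues including brain, and metabolic-cage urine. Analysis by LC-MS/MS with a deuterated internal standard. Group means underwent non-compartmental analysis; […].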

[1] = female, heterozygous Foxn1nu/Foxn1+, mouse, brain, iv, 4 mg/kg
[2] = female, heterozygous Foxn1nu/Foxn1+, mouse, brain, po, 4 mg/kg
[3] = female, heterozygous Foxn1nu/Foxn1+, mouse, brain, po, 30 mg/kg
[4] = female, heterozygous Foxn1nu/Foxn1+, mouse, kidney, iv, 4 mg/kg
[5] = female, heterozygous Foxn1nu/Foxn1+, mouse, kidney, po, 4 mg/kg
[6] = female, heterozygous Foxn1nu/Foxn1+, mouse, kidney, po, 30 mg/kg
[7] = female, heterozygous Foxn1nu/Foxn1+, mouse, liver, iv, 4 mg/kg
[8] = female, heterozygous Foxn1nu/Foxn1+, mouse, liver, po, 4 mg/kg
[9] = female, heterozygous Foxn1nu/Foxn1+, mouse, liver, po, 30 mg/kg
[10] = female, heterozygous Foxn1nu/Foxn1+, mouse, lung, iv, 4 mg/kg
[11] = female, heterozygous Foxn1nu/Foxn1+, mouse, lung, po, 4 mg/kg
[12] = female, heterozygous Foxn1nu/Foxn1+, mouse, lung, po, 30 mg/kg
[13] = female, heterozygous Foxn1nu/Foxn1+, mouse, muscle, iv, 4 mg/kg
[14] = female, heterozygous Foxn1nu/Foxn1+, mouse, muscle, po, 30 mg/kg
[15] = female, heterozygous Foxn1nu/Foxn1+, mouse, plasma, iv, 4 mg/kg
[16] = female, heterozygous Foxn1nu/Foxn1+, mouse, plasma, po, 4 mg/kg
[17] = female, heterozygous Foxn1nu/Foxn1+, mouse, plasma, po, 30 mg/kg
[18] = female, heterozygous Foxn1nu/Foxn1+, mouse, red blood cells (RBC), iv, 4 mg/kg
[19] = female, heterozygous Foxn1nu/Foxn1+, mouse, red blood cells, po, 4 mg/kg
[20] = female, heterozygous Foxn1nu/Foxn1+, mouse, skeletal muscle, po, 4 mg/kg

Structure (SMILES): COc1ccc(C2=Nn3c(nnc3-c3cc(-c4ccc(Cl)cc4)n[nH]3)SC2C)cc1 (stereo not shown) [UPCDC-10205, 3-(3-(4-chlorophenyl)-1H-pyrazole-5-yl)-6-(4-methoxyphenyl)-7-methyl-7H-[1,2,4]triazolo[3,4-b][1,3,4]thiadiazine]
- AUC(0-t) [1]: 1730 ng·h/mL
- Tmax [1]: 15 min
- Cmax (female, heterozygous Foxn1nu/Foxn1+, mouse, brain, iv, 4 mg/kg, mice, IV 4 mg/kg in 10% Solutol HS, brain): 1640 ng/mL
- AUC(0-t) [2]: 30 ng·h/mL
- Tmax [2]: 60 min
- Cmax (female, heterozygous Foxn1nu/Foxn1+, mouse, brain, po, 4 mg/kg, mice, PO 4 mg/kg in 10% Solutol HS, brain): 15.4 ng/mL
- AUC(0-t) [3]: 33.4 ng·h/mL
- Tmax [3]: 5 min
- Cmax (female, heterozygous Foxn1nu/Foxn1+, mouse, brain, po, 30 mg/kg, mice, PO 30 mg/kg suspension in 1% CMC, brain): 49 ng/mL
- AUC(0-t) [4]: 3240 ng·h/mL
- Tmax [4]: 5 min
- Cmax (female, heterozygous Foxn1nu/Foxn1+, mouse, kidney, iv, 4 mg/kg, mice, IV 4 mg/kg in 10% Solutol HS, kidney): 4620 ng/mL
- AUC(0-t) [5]: 428 ng·h/mL
- Tmax [5]: 30 min
- Cmax (female, heterozygous Foxn1nu/Foxn1+, mouse, kidney, po, 4 mg/kg, mice, PO 4 mg/kg in 10% Solutol HS, kidney): 308 ng/mL
- AUC(0-t) [6]: 272 ng·h/mL
- Tmax [6]: 5 min
- Cmax (female, heterozygous Foxn1nu/Foxn1+, mouse, kidney, po, 30 mg/kg, mice, PO 30 mg/kg suspension in 1% CMC, kidney): 404 ng/mL
- AUC(0-t) [7]: 1470 ng·h/mL
- Tmax [7]: 30 min
- Cmax (female, heterozygous Foxn1nu/Foxn1+, mouse, liver, iv, 4 mg/kg, mice, IV 4 mg/kg in 10% Solutol HS, liver): 2780 ng/mL
- AUC(0-t) [8]: 300 ng·h/mL
- Tmax [8]: 5 min
- Cmax (female, heterozygous Foxn1nu/Foxn1+, mouse, liver, po, 4 mg/kg, mice, PO 4 mg/kg in 10% Solutol HS, liver): 220 ng/mL
- AUC(0-t) [9]: 542 ng·h/mL
- Tmax [9]: 5 min
- Cmax (female, heterozygous Foxn1nu/Foxn1+, mouse, liver, po, 30 mg/kg, mice, PO 30 mg/kg suspension in 1% CMC, liver): 564 ng/mL
- AUC(0-t) [10]: 2680 ng·h/mL
- Tmax [10]: 5 min
- Cmax (female, heterozygous Foxn1nu/Foxn1+, mouse, lung, iv, 4 mg/kg, mice, IV 4 mg/kg in 10% Solutol HS, lung): 4490 ng/mL
- AUC(0-t) [11]: 630 ng·h/mL
- Tmax [11]: 4.98 min
- Cmax (female, heterozygous Foxn1nu/Foxn1+, mouse, lung, po, 4 mg/kg, mice, PO 4 mg/kg in 10% Solutol HS, lung): 414 ng/mL
- AUC(0-t) [12]: 186 ng·h/mL
- Tmax [12]: 5 min
- Cmax (female, heterozygous Foxn1nu/Foxn1+, mouse, lung, po, 30 mg/kg, mice, PO 30 mg/kg suspension in 1% CMC, lung): 331 ng/mL
- AUC(0-t) [13]: 1630 ng·h/mL
- Tmax [13]: 15 min
- Cmax (female, heterozygous Foxn1nu/Foxn1+, mouse, muscle, iv, 4 mg/kg, mice, IV 4 mg/kg in 10% Solutol HS, muscle): 1900 ng/mL
- Cmax (female, heterozygous Foxn1nu/Foxn1+, mouse, muscle, po, 4 mg/kg, mice, PO 4 mg/kg in 10% Solutol HS, muscle): 51.2 ng/mL
- AUC(0-t) [14]: 140 ng·h/mL
- Tmax [14]: 5 min
- Cmax (female, heterozygous Foxn1nu/Foxn1+, mouse, muscle, po, 30 mg/kg, mice, PO 30 mg/kg suspension in 1% CMC, muscle): 189 ng/mL
- AUC(0-inf) [15]: 1020 ng·h/mL
- AUC(0-t) [15]: 1020 ng·h/mL
- Tmax [15]: 5 min
- half-life [15]: 36 min
- Cmax (female, heterozygous Foxn1nu/Foxn1+, mouse, plasma, iv, 4 mg/kg, mice, IV 4 mg/kg in 10% Solutol HS, plasma): 1710 ng/mL
- Vd (female, heterozygous Foxn1nu/Foxn1+, mouse, plasma, iv, 4 mg/kg, Vd, mice, IV 4 mg/kg, plasma): 3.4 L/kg
- Vd (female, heterozygous Foxn1nu/Foxn1+, mouse, plasma, iv, 4 mg/kg, Vss, mice, IV 4 mg/kg, plasma): 2 L/kg
- clearance (female, heterozygous Foxn1nu/Foxn1+, mouse, plasma, iv, 4 mg/kg, clearance, mice, IV 4 mg/kg, plasma): 65.2 mL/min/kg
- bioavailability (female, heterozygous Foxn1nu/Foxn1+, mouse, plasma, oral, 30 mg/kg): 0.3%
- AUC(0-t) [16]: 52.1 ng·h/mL
- Tmax [16]: 30 min
- half-life [16]: 48 min
- Cmax (female, heterozygous Foxn1nu/Foxn1+, mouse, plasma, po, 4 mg/kg, mice, PO 4 mg/kg in 10% Solutol HS, plasma): 35 ng/mL
- AUC(0-t) [17]: 25.7 ng·h/mL
- Tmax [17]: 60 min
- half-life [17]: 204 min
- Cmax (female, heterozygous Foxn1nu/Foxn1+, mouse, plasma, po, 30 mg/kg, mice, PO 30 mg/kg suspension in 1% CMC, plasma): 6.7 ng/mL
- AUC(0-t) [18]: 556 ng·h/mL
- Tmax [18]: 5 min
- Cmax (female, heterozygous Foxn1nu/Foxn1+, mouse, red blood cells (RBC), iv, 4 mg/kg, mice, IV 4 mg/kg in 10% Solutol HS, RBC): 980 ng/mL
- Cmax (female, heterozygous Foxn1nu/Foxn1+, mouse, red blood cells (RBC), po, 4 mg/kg, mice, PO 4 mg/kg in 10% Solutol HS, RBC): 16 ng/mL
- AUC(0-t) [19]: 23.5 ng·h/mL
- Tmax [19]: 30 min
- AUC(0-t) [20]: 91.4 ng·h/mL
- Tmax [20]: 60 min
- level in pooled urine as % of the total amount administered (mice, IV 4 mg/kg, 0-6 h collection): 0.0011%
- level in pooled urine as % of the total amount administered (mice, IV 4 mg/kg, 6-24 h collection): 0.0010%
- clearance (mice, IV 4 mg/kg, plasma, 4 mg/kg): 65 mL/min/kg
- peak plasma concentration after IV dosing (mice, IV 4 mg/kg, 4 mg/kg): 1.7 µg/mL and 4.0 µM
- plasma level by the 6 h time point (mice, IV 4 mg/kg, LLQ 1 ng/mL): below the lower limit of quantitation
- %F (oral bioavailability, using AUC0-t) (mice, PO 4 mg/kg in 10% Solutol HS vs IV 4 mg/kg, plasma, 4 mg/kg): 5.1%
- level in pooled urine as % of the total dose (mice, PO 4 mg/kg, 0-6 h): 0.0077%
- urine concentration (mice, PO 4 mg/kg, 6-24 h): below the LLQ
- time of Cmax after administration (mice, PO 4 mg/kg, plasma): 0.5 h
- plasma concentrations after the 2 h time point (mice, PO 4 mg/kg, LLQ 1 ng/mL): below the LLQ
- time of Cmax after administration (mice, PO 30 mg/kg in 1% CMC suspension, plasma): 1.0 h
- urine concentration (mice, PO 30 mg/kg in 1% CMC, all urine samples): below the LLQ
- amount excreted in urine (mice, renal excretion): < 0.1 % of dose
- tissue distribution (mice, tissue levels compared with plasma): extensive tissue distribution
